We go through 36 sequences from the array DNA melting data of Ke et al. (doi:10.1101/2024.01.08.574731).

Data set [1] is described as follows: folding enthalpy; higher = less favourable; fluorescence melt of hairpins on a sequencing array, two-state fit. The conditions noted are these: sodium 0.088 M. In short, it runs like this: (§1)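 In 50 mM Na-HEPES pH 8.0 containing 25 mM NaCl, hairpins from the library on a sequenced MiSeq flow cell were imaged for Cy3 fluorescence at 2.5 °C steps up to 60 °C, with Cy3 and quencher oligos annealed. After normalisation to pre-quench Cy3 and to control constructs, two-state fits with bootstrapping gave melting temperature and folding enthalpy. Four replicates were combined by inverse-variance weighting, and fitted temperatures were shifted up by 9.35 °C to match UV melts.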

A short description of data set [2]: melting temperature; fluorescence melt of hairpins on a sequencing array, two-state fit, raised by 9.35 °C to match UV melts. The conditions noted are these: sodium 0.088 M. Summed up: as §1

Take GCTTGGCGAAAGCGCAGC (((..((....))..))): the folding enthalpy in data set [1] was -12.8 kcal/mol. The Tm in data set [2] was determined as 43.5 °C.

For the sequence GCTTGGCGAAAGCTGAGC (((..((....))..))), the folding enthalpy in data set [1] was -22.3 kcal/mol. Moreover, the Tm in data set [2] came out at 56.2 °C.

For GCTTGGGAAACCAAGC ((((((....)))))), the folding enthalpy in data set [1] was -35.7 kcal/mol. Also, the Tm in data set [2] was found to be 62.7 °C.

Take GCTTGGGGAAACCTAGGC ((.(.((....)).).)): in data set [1], the folding enthalpy is -23.5 kcal/mol. In addition, in data set [2], the Tm worked out at 32.3 °C.

In the case of GCTTGGGGAAACTCAGGC ((.((.(....).)).)), in data set [1], the folding enthalpy was -18.2 kcal/mol. In addition, the Tm in data set [2] worked out at 36.6 °C.

For the sequence GCTTGTACGAAAGTAAGC (((..(((....)))))), the folding enthalpy in data set [1] is -24.9 kcal/mol. In addition, the Tm in data set [2] came to 37.7 °C.

With GCTTGTCCGAAAGGAAGC (((..(((....)))))), the folding enthalpy in data set [1] is -17.7 kcal/mol. Also, the Tm in data set [2] is 36.1 °C.

In the case of GCTTGTCGAAAGACCAGC (((.(((....))).))), the folding enthalpy in data set [1] is -26.7 kcal/mol. The Tm in data set [2] came out at 47.9 °C.

Turning to GCTTGTGGAAACACAAAC (.(((((....))))).), the folding enthalpy in data set [1] is -13.8 kcal/mol. For the same sequence, in data set [2], the Tm is 36.3 °C.

As to GCTTTACGAAAGTACAGC (((.(((....))).))), the folding enthalpy in data set [1] is -28.6 kcal/mol. Moreover, in data set [2], the Tm is 44.8 °C.

Consider GCTTTACGAAAGTATAGC (((.(((....))).))), for which the folding enthalpy in data set [1] was -34.1 kcal/mol. The Tm in data set [2] turned out to be 47 °C.

Take GCTTTAGGAAACTGAAGC ((((.((....)).)))): in data set [1], the folding enthalpy is -30.1 kcal/mol. Further, in data set [2], the Tm came to 42.4 °C.

As to GCTTTCACGAAAGTGAGC (((..(((....)))))), the folding enthalpy in data set [1] was -11.2 kcal/mol. For the same sequence, the Tm in data set [2] turned out to be 33.8 °C.

Regarding GCTTTCGAAAGAACGAGC ((((((....)))..))), the folding enthalpy in data set [1] is -15.1 kcal/mol. Further, the Tm in data set [2] is 28.9 °C.

With GCTTTCGCGAAAGCGAGC (((..(((....)))))), the folding enthalpy in data set [1] was -10.6 kcal/mol. Also, the Tm in data set [2] came to 48.9 °C.

With GCTTTCTCGAAAGAGAGC (((..(((....)))))), in data set [1], the folding enthalpy was -17.8 kcal/mol. Also, in data set [2], the Tm is 33 °C.

On to GCTTTGCGAAAGCACGGC ((..(((....)))..)), for which the folding enthalpy in data set [1] was -16.6 kcal/mol. Also, the Tm in data set [2] came out at 41.7 °C.

Consider GCTTTGCGAAAGCAGCGC ((..(((....)))..)), for which the folding enthalpy in data set [1] was -16.7 kcal/mol. For the same sequence, the Tm in data set [2] worked out at 48.6 °C.

In the case of GCTTTGCGAAAGCCAAGC ((((.((....)).)))), the folding enthalpy in data set [1] was -23 kcal/mol. For the same sequence, the Tm in data set [2] is 52.6 °C.

GCTTTGCGAAAGCGATGC ((.(.((....)).).)): the folding enthalpy in data set [1] was -19.2 kcal/mol. In addition, in data set [2], the Tm is 46.5 °C.

For the sequence GCTTTGCGAAAGCGGAGC (((..((....))..))), the folding enthalpy in data set [1] was -17.3 kcal/mol. Moreover, in data set [2], the Tm was 53.6 °C.

As for GCTTTGCGAAAGCGTAGC (((..((....))..))), the folding enthalpy in data set [1] was -19.6 kcal/mol. For the same sequence, the Tm in data set [2] came out at 37.2 °C.

For the sequence GCTTTGCGAAAGCTTAGC (((..((....))..))), the folding enthalpy in data set [1] is -16.7 kcal/mol. Also, the Tm in data set [2] was 55.2 °C.

GCTTTGGGAAACCAAAAC (.(((((....))))).): the folding enthalpy in data set [1] was -19.8 kcal/mol. For the same sequence, the Tm in data set [2] was 31.3 °C.

GCTTTTCCGAAAGGAAGC (((..(((....)))))): the folding enthalpy in data set [1] is -10.7 kcal/mol. Besides, in data set [2], the Tm is 33.7 °C.

Take GCTTTTGCGAAAGCAAGC (((..(((....)))))): in data set [1], the folding enthalpy is -10.3 kcal/mol. For the same sequence, the Tm in data set [2] was determined as 35 °C.

Consider GGAAAAGGAAACTTTCCC ((.((((....)))).)), for which the folding enthalpy in data set [1] is -13.1 kcal/mol. Besides, the Tm in data set [2] turned out to be 27.8 °C.

Turning to GGAAAAGGAAACTTTTTC (.(((((....))))).), the folding enthalpy in data set [1] was -20.6 kcal/mol. In data set [2], the Tm amounted to 33 °C.

With GGAAACCGAAAGGTATCC (((.(((....))).))), the folding enthalpy in data set [1] was -22.7 kcal/mol. The Tm in data set [2] was 48.4 °C.

As to GGAAACGAAAGTTATCC ((((((....))).))), in data set [1], the folding enthalpy was -12.1 kcal/mol. In data set [2], the Tm is 31.9 °C.

Take GGAAACGAAAGTTCTCC ((((((....))).))): the folding enthalpy in data set [1] was -16.8 kcal/mol. Also, in data set [2], the Tm was 35.8 °C.

With GGAAACGAAAGTTTATCC ((((((....)))..))), in data set [1], the folding enthalpy was -12.3 kcal/mol. Also, the Tm in data set [2] was determined as 25.6 °C.

Regarding GGAAACGAAAGTTTTTCC ((((((....)))..))), the folding enthalpy in data set [1] is -10.8 kcal/mol. Further, the Tm in data set [2] came to 30.6 °C.

GGAAACGGAAACGTCTCC (((.(((....))).))): the folding enthalpy in data set [1] is -23.6 kcal/mol. In addition, the Tm in data set [2] is 37.2 °C.

GGAAAGCGAAAGCTTCC (((.(((....)))))): in data set [1], the folding enthalpy is -18.1 kcal/mol. The Tm in data set [2] was 53.7 °C.

GGAAAGGAAACTTTCC ((((((....)))))): the folding enthalpy in data set [1] was -29.9 kcal/mol. For the same sequence, in data set [2], the Tm was 50 °C.
